Laboratory results: ChEMBL document CHEMBL1141666, “Synthesis of novel substituted 1,3-diaryl propenone derivatives and their antimalarial activity in vitro” (Eur J Med Chem, 2008)
≈ marks a conversion by molar mass, not a printed value.

Test system: Plasmodium falciparum
Test: Antimalarial activity against asexual blood stage of Plasmodium falciparum 3D7 after 48 hrs by candle jar method
Format: functional, organism-based
Details: 3D7, 48 h
In short: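 Asexual blood-stage parasites grown in B+ human erythrocytes, RPMI-1640 with 10% heat-inactivated pooled compatible serum; exposed to graded compound concentrations in triplicate, 48 h, 37 °C. Percent parasitemia inhibition versus controls from Giemsa-stained thin smears; IC50 from concentration-response curve.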

IC50	Compound
2.5 µg/mL (≈ 6.95 µM)	O=C(/C=C/c1ccc(Cl)cc1)c1ccc(-n2nnc3ccccc32)cc1
8.26 µg/mL (≈ 26.8 µM)	O=C(/C=C/c1ccc(Cl)cc1)c1ccc(-n2ccnc2)cc1
7.16 µg/mL (≈ 18.8 µM)	COc1cc(/C=C/C(=O)c2ccc(N3CCCCC3)cc2)cc(OC)c1OC
2.93 µg/mL (≈ 9.52 µM)	O=C(/C=C/c1ccc(Cl)cc1)c1ccc(-n2cccc2)cc1
12.3 µg/mL (≈ 40.5 µM)	COc1ccc(/C=C/C(=O)c2ccc(-n3cccn3)cc2)cc1
7.76 µg/mL (≈ 25.1 µM)	O=C(/C=C/c1ccc(Cl)cc1)c1ccc(-n2cccn2)cc1
5.15 µg/mL (≈ 15.8 µM)	O=C(/C=C/c1ccc(Cl)cc1)c1ccc(N2CCCCC2)cc1
8.03 µg/mL (≈ 22 µM)	COc1cc(/C=C/C(=O)c2ccc(-n3cncn3)cc2)cc(OC)c1OC
6.8 µg/mL (≈ 19.1 µM)	COc1ccc(/C=C/C(=O)c2ccc(-n3nnc4ccccc43)cc2)cc1
4.6 µg/mL (≈ 12 µM)	COc1cc(/C=C/C(=O)c2ccc(N3CCOCC3)cc2)cc(OC)c1OC
6 µg/mL (≈ 16.5 µM)	COc1cc(/C=C/C(=O)c2ccc(-n3cccn3)cc2)cc(OC)c1OC
9.1 µg/mL (≈ 27.8 µM)	O=C(/C=C/c1ccc(Cl)cc1)c1ccc(N2CCOCC2)cc1
6.01 µg/mL (≈ 19.3 µM)	O=C(/C=C/c1ccc(Cl)cc1)c1ccc(N2CCCC2)cc1
1.52 µg/mL (≈ 4.91 µM)	O=C(/C=C/c1ccc(Cl)cc1)c1ccc(-n2cncn2)cc1
